Series [1] has as its system L1210. Description: Cytotoxicity against mouse L1210 cells at 63 ug/disk by Valeriote soft agar disk diffusion method. In kind it is functional. In a few lines: (§1)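 Corbett–Valeriote soft agar disk diffusion assay. Sample is loaded onto a disk at the stated µg/disk and placed on soft agar cultures of the cells. The read-out is the size of the zone of inhibition around the disk. Zones for the solid tumour line (Colon38) are compared with those for leukaemia cells (L1210) or normal CFU-GM cells to judge differential cytotoxicity.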
(In general: A growth-free zone around the sample is the usual read-out of agar diffusion tests.)

In series [2] the test system is MC-38. Description: Cytotoxicity against […] cells at 63 ug/disk by Valeriote soft agar disk diffusion method. The format is functional. In a few lines: as §1
Series [3] can be described thus: Cytotoxicity against human CFU-GM cells at 63 ug/disk by Valeriote soft agar disk diffusion method. The format is cell-based. The gist of the method:
as §1

In series [4] the test system is L1210. Description: Cytotoxicity against mouse L1210 cells at 113 ug/disk by Valeriote soft agar disk diffusion method. In kind it is functional. The gist of the method:
as §1

For series [5], the system named is MC-38. Description: Cytotoxicity against […] cells at 113 ug/disk by Valeriote soft agar disk diffusion method. The format is functional. In a few lines: as §1
A short description of series [6]: Cytotoxicity against human CFU-GM cells at 113 ug/disk by Valeriote soft agar disk diffusion method. The format is cell-based. The gist of the method:
as §1

Series [7] in a line: Cytotoxicity against human NCI60 cells. In kind it is functional. The settings on record: for TGI: read-out: pTGI (converted).
Series [8] is described as follows: Cytotoxicity against human H116 cells at 1.5 ug/mL by Valeriote soft agar disk diffusion method. The format is functional. The gist of the method:
(§2)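 Corbett–Valeriote soft agar disk diffusion assay, with doses given per disk. Zones of inhibition around sample disks were compared between solid tumor cells (Colon38, ColonH116, LungH125) and either leukemia cells (L1210 or CEM) or normal CFU-GM cells. Zone sizes were used to score differential (solid tumor-selective) cytotoxicity.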

Series [9] is described as follows: Cytotoxicity against human H125 cells at 1.5 ug/mL by Valeriote soft agar disk diffusion method. In kind it is functional. In a few lines:
as §2

The test system of series [10] is L1210. The series can be described thus: Cytotoxicity against mouse L1210 cells at 1.5 ug/mL by Valeriote soft agar disk diffusion method. In kind it is functional. The gist of the method:
as §2

Series [11] has as its system CCRF-CEM. The series can be described thus: Cytotoxicity against human CEM cells at 1.5 ug/mL by Valeriote soft agar disk diffusion method. The format is functional. In a few lines: as §2
Series [12] has as its system MC-38. Description: Cytotoxicity against […] cells at 1.5 ug/mL by Valeriote soft agar disk diffusion method. In kind it is functional. In a few lines: as §2
The test system of series [13] is CCRF-CEM. The series can be described thus: Cytotoxicity against human CEM cells at 1.5 ug/mL by Valeriote soft agar disk diffusion method.
Series [14] can be described thus: Cytotoxicity against human H116 cells at 1.5 ug/mL by Valeriote soft agar disk diffusion method.
Series [15] can be described thus: Cytotoxicity against human H125 cells at 1.5 ug/mL by Valeriote soft agar disk diffusion method.
Series [16] relates to L1210. Description: Cytotoxicity against mouse L1210 cells at 1.5 ug/mL by Valeriote soft agar disk diffusion method.
Series [17] has as its system MC-38. Description: Cytotoxicity against […] cells at 1.5 ug/mL by Valeriote soft agar disk diffusion method.
The subject of series [18] is MC-38. Description: Cytotoxicity against […] cells at 1.8 ug/mL by Valeriote soft agar disk diffusion method. In kind it is functional. In a few lines: as §2

The structures appear in SMILES notation.

As usually defined, the GI50 is the concentration at which growth is held to half of that of the control. A word on the LC50: it is the concentration that kills 50% of the test population. Low readings indicate greater toxicity, high ones lower toxicity.

For `C=C1[C@@H](O)C[C@H]2C(C)(C)[C@@H](O)[C@H](Cl)C[C@]2(C)[C@H]1C[C@H](O)[C@H]1CC(=O)NC1=O`, the results for the Activity (with L1210 [1]; in the series on MC-38 [2]; in [3]) were 500 Zone units, 400 Zone units and 100 Zone units, respectively.
As to `C=C1CC(=O)[C@H]2C(C)(C)[C@@H](Cl)[C@H](Cl)C[C@]2(C)[C@H]1C[C@H](O)[C@H]1CC(=O)NC1=O`, the Activity in the series on L1210 [4] is listed as 250 Zone units; in the series with MC-38 [5], 650 Zone units; in series [6] it was 350 Zone units.
On to `C=C1[C@@H](O)C[C@H]2C(C)(C)C[C@H](Cl)C[C@]2(C)[C@H]1C[C@H](O)[C@H]1CC(=O)NC1=O` [CHLOROLISSOCLIMIDE], for which growth in [7] was halved (GI50) at 5.75 nM. Moreover, the LC50 in [7] was 16600 nM. In series [7], the TGI is 129 nM. Also, the Activity (in series [8]; in series [9]; in the series on L1210 [10]; with CCRF-CEM [11]; with MC-38 [12]; in the series with CCRF-CEM [13]) was 550 Zone units in each case. For the same compound, the Activity (in series [14]; in [15]; with L1210 [16]; in the series with MC-38 [17]) was 550 Zone units throughout.
Compound `C=C1[C@@H](O)C[C@H]2C(C)(C)[C@@H](Cl)[C@H](Cl)C[C@]2(C)[C@H]1C[C@H](O)[C@H]1CC(=O)NC1=O` [DICHLOROLISSOCLIMIDE] had a GI50 in [7] of 5.5 nM. In addition, in series [7], the LC50 was 20000 nM. Moreover, in [7], the TGI was 123 nM. The Activity (in [8]; in series [9]; with L1210 [10]; in the series with CCRF-CEM [11]; with MC-38 [12]; in the series on MC-38 [18]) was 550 Zone units throughout. The Activity (with CCRF-CEM [13]; in [14]; in [15]; with L1210 [16]) was 550 Zone units throughout.
As to `CC1=CC(=O)[C@H]2C(C)(C)[C@@H](Cl)[C@H](Cl)C[C@]2(C)[C@H]1C[C@H](O)[C@H]1CC(=O)NC1=O` [HATERUMAIMIDE D], in [7], growth was halved (GI50) at 977 nM, the LC50 was 44700 nM and the TGI was 12300 nM.

The values are drawn from ChEMBL document CHEMBL1148211, “Cytotoxic lissoclimide-type diterpenes from the molluscs Pleurobranchusalbiguttatus and Pleurobranchus forskalii” (J Nat Prod, 2004).
